Test results as given in publication PMC3115441 (Chemical biology & drug design, 2011).
“Also recorded” adds a separate entry of the source. Read-outs that look alike come from different tables or passages of the source.

How the values were obtained:
[1] = test system: PCP site of the NMDA receptor complex; assay: [3H]; type: binding, rat; details: for % inhibition of 1 nM [3H] (+)-MK-801: compound at 10 μM (10,000 nM); for IC50: rat forebrain homogenate, 1 nM (+)-[3H]MK-801; for Ki: read-out: NMDA affinity Ki, calculated by Cheng and Prusoff equation
How it was run: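 Washed rat forebrain homogenate (30 ug/mL protein) in 10 mM HEPES, pH 7.4, with 1 nM (+)-[3H]MK-801, 100 uM glutamate, 30 uM glycine and varied competitor concentrations. Nonspecific binding was set with 30 uM (+)-MK-801. Incubation ran 2 h at room temperature, then vacuum filtration onto GF/B filters, three buffer washes and scintillation counting.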

Serotonin 2A (5-HT2A) = Serotonin 2A (5-HT2A) (Homo sapiens, UniProt P28223); assay: NIMH-PDSP radioligand binding, 5-HT2A
Dopamine 1 (D1) = Dopamine 1 (D1) (Homo sapiens, UniProt P21728); assay: NIMH-PDSP radioligand binding, D1
Dopamine 2 (D2) = Dopamine 2 (D2) (Homo sapiens, UniProt P14416); assay: NIMH-PDSP radioligand binding, D2
[2] = target: Dopamine Transporter (DAT) (Homo sapiens, UniProt Q01959); assay: NIMH-PDSP radioligand binding, DAT
[3] = target: κ- opioid receptors (KOR) (Rattus norvegicus, UniProt P34975); assay: NIMH-PDSP radioligand binding, KOR
[4] = target: μ- opioid receptors (MOR) (Homo sapiens, UniProt P35372); assay: NIMH-PDSP radioligand binding, MOR
[5] = target: Norepinephrine Transporter (NET) (Homo sapiens, UniProt P23975); assay: NIMH-PDSP radioligand binding, NET
[6] = target: Serotonin Transporter (SERT) (Homo sapiens, UniProt P31645); assay: NIMH-PDSP radioligand binding, SERT
Sigma1 = Sigma1 (Rattus norvegicus, UniProt Q9R0C9); assay: NIMH-PDSP radioligand binding, Sigma-1
Sigma2 = target: T1, Sigma2 (Rattus norvegicus, UniProt Q5U3Y7); assay: NIMH-PDSP radioligand binding, Sigma-2
T1 sequence (Q5U3Y7 1-176): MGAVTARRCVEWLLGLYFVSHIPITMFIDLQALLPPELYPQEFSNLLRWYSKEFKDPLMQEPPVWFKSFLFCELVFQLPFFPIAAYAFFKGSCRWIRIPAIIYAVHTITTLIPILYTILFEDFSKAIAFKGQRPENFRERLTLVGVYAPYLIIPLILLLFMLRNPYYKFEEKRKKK

MES-induced seizures = assay: Maximal electroshock; type: in vivo, mice; details: for MES (30) N/F, animals active over tested: 30 mg/kg i.p.; for MES (100) N/F, animals active over tested: 100 mg/kg i.p.; for MES protection (in words): 100 mg/kg; for MES neuroprotective activity (in words): mouse, in vivo
How it was run: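 Mice received test compound i.p. at 30, 100 or 300 mg/kg in 0.01 ml/g and were tested at various intervals after dosing. Corneal electrodes primed with 0.5% tetracaine HCl electrolyte delivered 60 Hz alternating current, 50 mA, for 0.2 s. An animal counted as protected when the hindlimb tonic extensor component was abolished. Results are scored as animals protected over tested.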

[7] = test system: Metrazol-induced clonic seizures; assay: Subcutaneous Metrazol seizure threshold test; type: in vivo, mice; details: for scMET (30) N/F, animals active over tested: 30 mg/kg; for scMET (100) N/F, animals active over tested: 100 mg/kg; for scMET (300) N/F, animals active over tested: 300 mg/kg
mice = assay: Acute toxicity, minimal motor impairment; type: in vivo; details: for TOX (30) N/F, animals toxic over tested / TOX (100) N/F, animals toxic over tested / TOX (300) N/F, animals toxic over tested: rotorod; for TOX (30) N/F, animals toxic over tested: 30 mg/kg

Dopamine 2 (D2), sequence (P14416 whole entry): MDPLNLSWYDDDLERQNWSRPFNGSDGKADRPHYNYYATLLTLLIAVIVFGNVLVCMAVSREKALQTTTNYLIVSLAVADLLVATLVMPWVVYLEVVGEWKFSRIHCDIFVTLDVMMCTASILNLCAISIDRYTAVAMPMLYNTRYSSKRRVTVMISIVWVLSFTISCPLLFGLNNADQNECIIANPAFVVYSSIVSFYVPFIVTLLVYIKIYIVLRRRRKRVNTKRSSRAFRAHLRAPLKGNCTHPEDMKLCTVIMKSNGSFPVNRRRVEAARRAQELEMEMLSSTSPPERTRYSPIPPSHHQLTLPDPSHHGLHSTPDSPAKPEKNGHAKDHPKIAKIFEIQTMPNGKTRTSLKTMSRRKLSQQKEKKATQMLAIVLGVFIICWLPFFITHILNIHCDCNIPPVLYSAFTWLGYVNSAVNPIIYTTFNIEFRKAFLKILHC
Serotonin 2A (5-HT2A), sequence (P28223 whole entry): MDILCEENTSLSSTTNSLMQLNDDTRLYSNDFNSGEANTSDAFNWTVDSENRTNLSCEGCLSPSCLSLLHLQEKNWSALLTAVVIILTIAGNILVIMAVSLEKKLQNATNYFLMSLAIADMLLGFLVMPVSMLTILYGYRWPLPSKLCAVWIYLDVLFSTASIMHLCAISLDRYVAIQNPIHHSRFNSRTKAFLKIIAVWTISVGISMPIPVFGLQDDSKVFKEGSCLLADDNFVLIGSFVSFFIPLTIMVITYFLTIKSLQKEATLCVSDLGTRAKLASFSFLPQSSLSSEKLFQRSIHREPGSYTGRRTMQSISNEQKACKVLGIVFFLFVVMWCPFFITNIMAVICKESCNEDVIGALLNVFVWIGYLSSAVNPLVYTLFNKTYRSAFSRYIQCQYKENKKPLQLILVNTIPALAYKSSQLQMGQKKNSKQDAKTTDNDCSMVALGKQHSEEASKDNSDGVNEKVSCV
μ- opioid receptors (MOR), sequence (P35372 whole entry): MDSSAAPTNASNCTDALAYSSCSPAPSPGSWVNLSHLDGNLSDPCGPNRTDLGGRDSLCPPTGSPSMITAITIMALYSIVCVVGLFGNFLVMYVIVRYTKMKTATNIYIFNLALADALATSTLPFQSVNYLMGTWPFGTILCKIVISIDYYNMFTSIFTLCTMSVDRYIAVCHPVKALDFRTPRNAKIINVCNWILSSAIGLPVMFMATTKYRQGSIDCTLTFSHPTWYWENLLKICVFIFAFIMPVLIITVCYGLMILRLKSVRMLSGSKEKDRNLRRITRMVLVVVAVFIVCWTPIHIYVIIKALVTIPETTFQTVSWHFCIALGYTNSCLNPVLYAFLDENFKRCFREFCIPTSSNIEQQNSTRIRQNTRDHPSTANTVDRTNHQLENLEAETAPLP
κ- opioid receptors (KOR), sequence (P34975 whole entry): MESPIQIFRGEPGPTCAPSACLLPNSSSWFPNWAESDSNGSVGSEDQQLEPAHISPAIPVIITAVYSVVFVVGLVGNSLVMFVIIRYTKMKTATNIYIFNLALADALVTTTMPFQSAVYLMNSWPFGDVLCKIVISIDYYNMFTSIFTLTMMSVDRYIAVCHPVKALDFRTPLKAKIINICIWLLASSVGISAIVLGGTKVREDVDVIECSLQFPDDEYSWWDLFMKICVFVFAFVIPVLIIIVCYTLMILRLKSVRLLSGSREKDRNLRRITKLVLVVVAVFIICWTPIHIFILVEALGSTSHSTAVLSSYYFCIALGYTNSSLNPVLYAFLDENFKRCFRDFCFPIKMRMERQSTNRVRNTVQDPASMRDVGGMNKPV
Sigma1, sequence (Q9R0C9 whole entry): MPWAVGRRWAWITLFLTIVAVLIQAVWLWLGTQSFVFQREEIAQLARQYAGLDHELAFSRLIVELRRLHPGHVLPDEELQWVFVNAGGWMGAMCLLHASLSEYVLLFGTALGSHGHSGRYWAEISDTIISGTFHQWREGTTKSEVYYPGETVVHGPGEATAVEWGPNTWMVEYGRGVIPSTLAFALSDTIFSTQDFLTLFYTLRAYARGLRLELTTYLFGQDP
Norepinephrine Transporter (NET), sequence (P23975 whole entry): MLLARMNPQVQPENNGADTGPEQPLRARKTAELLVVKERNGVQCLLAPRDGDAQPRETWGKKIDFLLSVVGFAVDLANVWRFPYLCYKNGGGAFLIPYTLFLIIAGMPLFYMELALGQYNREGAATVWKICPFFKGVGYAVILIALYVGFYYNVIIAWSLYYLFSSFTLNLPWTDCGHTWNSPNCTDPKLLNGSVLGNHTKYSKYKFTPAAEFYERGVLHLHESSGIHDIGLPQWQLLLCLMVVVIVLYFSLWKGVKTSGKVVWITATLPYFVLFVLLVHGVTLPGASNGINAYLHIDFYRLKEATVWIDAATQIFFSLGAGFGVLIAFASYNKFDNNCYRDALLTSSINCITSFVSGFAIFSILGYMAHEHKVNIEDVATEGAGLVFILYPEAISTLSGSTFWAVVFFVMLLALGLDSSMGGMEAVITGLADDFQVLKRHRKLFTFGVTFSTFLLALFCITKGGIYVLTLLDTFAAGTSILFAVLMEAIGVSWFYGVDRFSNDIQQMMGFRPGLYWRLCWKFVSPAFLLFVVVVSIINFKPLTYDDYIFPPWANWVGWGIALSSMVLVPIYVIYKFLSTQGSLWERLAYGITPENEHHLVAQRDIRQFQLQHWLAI
Dopamine Transporter (DAT), sequence (Q01959 whole entry): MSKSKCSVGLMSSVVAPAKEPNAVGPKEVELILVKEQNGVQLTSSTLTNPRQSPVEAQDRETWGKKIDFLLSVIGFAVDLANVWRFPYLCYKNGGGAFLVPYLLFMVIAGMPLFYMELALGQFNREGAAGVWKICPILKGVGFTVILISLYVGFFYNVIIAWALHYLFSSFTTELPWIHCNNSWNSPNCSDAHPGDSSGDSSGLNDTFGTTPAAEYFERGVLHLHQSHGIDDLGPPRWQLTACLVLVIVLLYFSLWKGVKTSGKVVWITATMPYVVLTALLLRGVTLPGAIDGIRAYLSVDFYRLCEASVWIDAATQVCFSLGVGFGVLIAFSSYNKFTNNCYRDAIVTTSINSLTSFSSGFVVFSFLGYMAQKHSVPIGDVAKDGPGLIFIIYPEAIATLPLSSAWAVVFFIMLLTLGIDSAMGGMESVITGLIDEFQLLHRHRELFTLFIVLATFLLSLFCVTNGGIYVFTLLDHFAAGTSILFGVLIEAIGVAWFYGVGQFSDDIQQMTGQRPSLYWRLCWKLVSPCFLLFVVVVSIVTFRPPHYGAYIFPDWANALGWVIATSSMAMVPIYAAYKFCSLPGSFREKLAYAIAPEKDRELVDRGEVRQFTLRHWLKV
Serotonin Transporter (SERT), sequence (P31645 whole entry): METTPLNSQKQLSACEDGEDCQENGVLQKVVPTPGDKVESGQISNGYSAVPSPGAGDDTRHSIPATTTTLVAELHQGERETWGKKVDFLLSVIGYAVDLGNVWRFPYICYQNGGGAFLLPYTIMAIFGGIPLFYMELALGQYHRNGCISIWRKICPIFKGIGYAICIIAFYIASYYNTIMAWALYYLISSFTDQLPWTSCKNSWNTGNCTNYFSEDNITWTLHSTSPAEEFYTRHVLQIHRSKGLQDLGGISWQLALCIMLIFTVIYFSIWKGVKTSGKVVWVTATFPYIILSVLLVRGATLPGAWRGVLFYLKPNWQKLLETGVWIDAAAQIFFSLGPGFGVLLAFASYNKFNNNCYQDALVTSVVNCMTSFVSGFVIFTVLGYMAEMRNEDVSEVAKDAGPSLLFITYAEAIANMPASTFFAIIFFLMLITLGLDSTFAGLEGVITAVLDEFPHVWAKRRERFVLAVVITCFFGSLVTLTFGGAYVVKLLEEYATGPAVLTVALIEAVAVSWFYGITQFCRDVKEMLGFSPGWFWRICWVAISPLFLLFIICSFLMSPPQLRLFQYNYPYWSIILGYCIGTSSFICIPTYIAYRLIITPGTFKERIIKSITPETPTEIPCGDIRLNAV
Dopamine 1 (D1), sequence (P21728 whole entry): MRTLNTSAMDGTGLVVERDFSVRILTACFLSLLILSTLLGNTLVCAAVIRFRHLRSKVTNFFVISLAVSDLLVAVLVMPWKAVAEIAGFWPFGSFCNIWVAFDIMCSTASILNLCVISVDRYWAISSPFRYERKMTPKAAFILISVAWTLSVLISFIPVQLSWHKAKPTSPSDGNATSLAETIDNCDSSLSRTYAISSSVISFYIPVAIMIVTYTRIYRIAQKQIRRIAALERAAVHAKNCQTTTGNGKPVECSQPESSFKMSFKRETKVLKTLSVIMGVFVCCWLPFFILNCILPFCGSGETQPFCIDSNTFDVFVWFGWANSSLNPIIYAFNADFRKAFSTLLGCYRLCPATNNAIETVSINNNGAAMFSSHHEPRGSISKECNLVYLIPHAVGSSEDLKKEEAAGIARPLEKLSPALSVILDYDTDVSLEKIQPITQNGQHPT

| Compound | Ki (Serotonin 2A (5-HT2A)) [µM] | Ki (Dopamine 1 (D1)) [µM] | Ki (Dopamine 2 (D2)) [µM] | Ki [2] [µM] | Ki [3] [µM] | Ki [4] [µM] | Ki [5] [µM] | Ki [6] [µM] | Ki (Sigma1) [µM] | Ki (Sigma2) [µM] | MES (30) N/F, animals active over tested (MES-induced seizures; 0.5 h) | MES (30) N/F, animals active over tested (MES-induced seizures; 4.0 h) | MES (100) N/F, animals active over tested (MES-induced seizures; 4.0 h) | scMET (30) N/F, animals active over tested ([7]; 0.5 h) | scMET (30) N/F, animals active over tested ([7]; 4.0 h) | scMET (100) N/F, animals active over tested ([7]; 0.5 h) | scMET (100) N/F, animals active over tested ([7]; 4.0 h) | TOX comments (mice; 300 mg/kg, 0.5 h) | TOX (30) N/F, animals toxic over tested (mice; 0.5 h) | TOX (30) N/F, animals toxic over tested (mice; 4.0 h) | other results |
| --- | --- | --- | --- | --- | --- | --- | --- | --- | --- | --- | --- | --- | --- | --- | --- | --- | --- | --- | --- | --- | --- |
| NC1(c2ccccc2)CC2CCC1C2 (stereo not drawn) [Compound 4a, 2-phenylbicyclo[2.2.1]heptan-2-amine] | > 10 | > 10 | > 10 | > 10 | > 10 | > 10 | > 10 | > 10 | 2.2 | 0.995 | 0/1 0/1 | 0/1 0/1 | 1/1 | 0/1 0/1 | 0/1 0/1 | 0/1 0/1 | 0/1 0/1 | Death | 0/4 | 0/2 | % inhibition of 1 nM [3H] (+)-MK-801 [1]: greater than 90%; IC50 [1]: 13.3 ± 0.63 µM; Ki [1]: 8.45 µM; TOX comments (mice; 100 mg/kg, 0.5 h): Severe Tremors, Death following clonic seizure; TOX (100) N/F, animals toxic over tested (mice; 100 mg/kg, 0.5 h): 8/8; TOX (100) N/F, animals toxic over tested (mice; 100 mg/kg, 4.0 h): 0/2; TOX (300) N/F, animals toxic over tested (mice; 300 mg/kg, 0.5 h): 4/4 / |
| NC1(c2ccc(F)cc2)CC2CCC1C2 (stereo not drawn) [Compound 4b, 2-(4-fluorophenyl)bicyclo[2.2.1]heptan-2-amine] | > 10 | > 10 | > 10 | > 10 | > 10 | > 10 | > 10 | > 10 | > 10 | > 10 | 0/1 0/1 | 0/1 0/1 | 0/3 | 0/1 0/1 | 0/1 0/1 | 0/1 0/1 | 0/1 0/1 | Death following clonic seizure | 0/4 | 0/2 | MES (100) N/F, animals active over tested (MES-induced seizures; 0.5 h): 3/3; TOX comments (mice; 100 mg/kg, 0.5 h): Severe Tremors, Clonic seizures; TOX (100) N/F, animals toxic over tested (mice; 100 mg/kg, 0.5 h): 8/8; TOX (100) N/F, animals toxic over tested (mice; 100 mg/kg, 4.0 h): 0/4; TOX (300) N/F, animals toxic over tested (mice; 300 mg/kg, 0.5 h): 4/4 / |
| c1ccc(C2(NCCN3CCCCC3)CC3CCC2C3)cc1 (stereo not drawn) [Compound 5a, 2-Phenyl-N-(2-(piperidin-1-yl)ethyl)bicyclo[2.2.1]heptan-2-amine] | 2.64 | > 10 | > 10 | > 10 | 0.876 | > 10 | > 10 | > 10 | > 10 | > 10 | 0/1 0/1 | 0/1 0/1 | 1/3 | 0/1 0/1 | 0/1 0/1 | 0/1 0/1 | 0/1 0/1 | Death | 0/4 | 0/2 | affinity for NMDA (in words) [1]: highest affinity for NMDA; % inhibition of 1 nM [3H] (+)-MK-801 [1]: greater than 90%; IC50 [1]: 7.86 ± 1.64 µM; Ki [1]: 5.28 µM; MES protection (in words) (MES-induced seizures): MES neuroprotection activity; MES (100) N/F, animals active over tested (MES-induced seizures; 0.5 h): 3/3; MES neuroprotective activity (in words) (MES-induced seizures): greatest degree of protection from MES induced neural damage and death; TOX comments (mice; 100 mg/kg, 0.5 h): Clonic seizures; toxicity profile (in words) (mice; mouse, in vivo): acceptable toxicity profile; TOX (100) N/F, animals toxic over tested (mice; 100 mg/kg, 0.5 h): 8/8; TOX (100) N/F, animals toxic over tested (mice; 100 mg/kg, 4.0 h): 0/4; TOX (300) N/F, animals toxic over tested (mice; 300 mg/kg, 0.5 h): 4/4 / |
| c1ccc(C2(NCCN3CCOCC3)CC3CCC2C3)cc1 (stereo not drawn) [Compound 5c, N-(2-morpholinoethyl)-2-phenylbicyclo [2.2.1] heptan-2-amine] | > 10 | > 10 | > 10 | 2.57 | 0.988 | > 10 | > 10 | > 10 | > 10 | > 10 | 0/1 0/1 | 0/1 0/1 | 0/3 | 0/1 0/1 | 0/1 0/1 | 0/1 0/1 | 0/1 0/1 | Death following clonic seizure; also recorded: Clonic seizures | 0/4 | 0/2 | affinity for NMDA (in words) [1]: did not exhibit significant affinity; MES (100) N/F, animals active over tested (MES-induced seizures; 0.5 h): 2/3; MES neuroprotective activity (in words) (MES-induced seizures): displayed MES neuroprotective activity; scMET (300) N/F, animals active over tested ([7]; 0.5 h): 0/1; scMET (300) N/F, animals active over tested ([7]; 4.0 h): 0/0; TOX comments (mice; 100 mg/kg, 0.5 h): Clonic seizures; TOX comments (mice; 300 mg/kg, 4 h): Death; TOX (100) N/F, animals toxic over tested (mice; 100 mg/kg, 0.5 h): 6/8; TOX (100) N/F, animals toxic over tested (mice; 100 mg/kg, 4.0 h): 0/4; TOX (300) N/F, animals toxic over tested (mice; 300 mg/kg, 0.5 h): 4/4; TOX (300) N/F, animals toxic over tested (mice; 300 mg/kg, 4.0 h): 1/1 |
| c1ccc(C2(NCCN3CCCC3)CC3CCC2C3)cc1 (stereo not drawn) [Compound 5e, 2-Phenyl-N-(2-(pyrrolidin-1-yl)ethyl) bicyclo[2.2.1]heptan-2-amine] | > 10 | > 10 | > 10 | 3.62 | 4.51 | > 10 | > 10 | > 10 | > 10 | > 10 | 0/1 0/1 | 0/1 0/1 | 0/3 0/3 | 0/1 0/1 | 0/1 0/1 | 0/1 0/1 | 0/1 0/1 | Diarrhea; also recorded: Unable to grasp rotorod; also recorded: Death | 0/4 | 0/2 | % inhibition of 1 nM [3H] (+)-MK-801 [1]: greater than 90%; IC50 [1]: 8.48 ± 3.11 µM; Ki [1]: 5.67 µM; MES protection (in words) (MES-induced seizures): all protective in the MES test at the dose of 100 mg/kg except for compound 5e; MES (100) N/F, animals active over tested (MES-induced seizures; 0.5 h): 0/3 0/3; scMET (300) N/F, animals active over tested ([7]; 0.5 h): 0/1; scMET (300) N/F, animals active over tested ([7]; 4.0 h): 0/0; TOX (100) N/F, animals toxic over tested (mice; 100 mg/kg, 0.5 h): 0/8; TOX (100) N/F, animals toxic over tested (mice; 100 mg/kg, 4.0 h): 0/4; TOX (300) N/F, animals toxic over tested (mice; 300 mg/kg, 0.5 h): 4/4 / |
| (+)-MK-801 [reference compound] | – | – | – | – | – | – | – | – | – | – | – | – | – | – | – | – | – | – | – | – | Kd ([1]; read-out: Kd for (+)-MK-801 binding, saturation conditions, homologous binding assay): 0.00175 µM; Ki ([1]; reference): 0.00136 µM |
